Active and inactive are the calls of the source. The calls are words filed in the database; no cut-off is given here.
Experiments:
[1] = target: T1, Serine/threonine-protein kinase TAO2 (Rattus norvegicus, UniProt Q9JLS3); assay: Inhibition of rat TAOK2 (1 to 320 residues) expressed in Baculovirus/insect cell expression system assessed as remaining activity using MBP as substrate and [32P]ATP measured after 10 mins by Kinase-Glo assay
T1 sequence (Q9JLS3 whole entry): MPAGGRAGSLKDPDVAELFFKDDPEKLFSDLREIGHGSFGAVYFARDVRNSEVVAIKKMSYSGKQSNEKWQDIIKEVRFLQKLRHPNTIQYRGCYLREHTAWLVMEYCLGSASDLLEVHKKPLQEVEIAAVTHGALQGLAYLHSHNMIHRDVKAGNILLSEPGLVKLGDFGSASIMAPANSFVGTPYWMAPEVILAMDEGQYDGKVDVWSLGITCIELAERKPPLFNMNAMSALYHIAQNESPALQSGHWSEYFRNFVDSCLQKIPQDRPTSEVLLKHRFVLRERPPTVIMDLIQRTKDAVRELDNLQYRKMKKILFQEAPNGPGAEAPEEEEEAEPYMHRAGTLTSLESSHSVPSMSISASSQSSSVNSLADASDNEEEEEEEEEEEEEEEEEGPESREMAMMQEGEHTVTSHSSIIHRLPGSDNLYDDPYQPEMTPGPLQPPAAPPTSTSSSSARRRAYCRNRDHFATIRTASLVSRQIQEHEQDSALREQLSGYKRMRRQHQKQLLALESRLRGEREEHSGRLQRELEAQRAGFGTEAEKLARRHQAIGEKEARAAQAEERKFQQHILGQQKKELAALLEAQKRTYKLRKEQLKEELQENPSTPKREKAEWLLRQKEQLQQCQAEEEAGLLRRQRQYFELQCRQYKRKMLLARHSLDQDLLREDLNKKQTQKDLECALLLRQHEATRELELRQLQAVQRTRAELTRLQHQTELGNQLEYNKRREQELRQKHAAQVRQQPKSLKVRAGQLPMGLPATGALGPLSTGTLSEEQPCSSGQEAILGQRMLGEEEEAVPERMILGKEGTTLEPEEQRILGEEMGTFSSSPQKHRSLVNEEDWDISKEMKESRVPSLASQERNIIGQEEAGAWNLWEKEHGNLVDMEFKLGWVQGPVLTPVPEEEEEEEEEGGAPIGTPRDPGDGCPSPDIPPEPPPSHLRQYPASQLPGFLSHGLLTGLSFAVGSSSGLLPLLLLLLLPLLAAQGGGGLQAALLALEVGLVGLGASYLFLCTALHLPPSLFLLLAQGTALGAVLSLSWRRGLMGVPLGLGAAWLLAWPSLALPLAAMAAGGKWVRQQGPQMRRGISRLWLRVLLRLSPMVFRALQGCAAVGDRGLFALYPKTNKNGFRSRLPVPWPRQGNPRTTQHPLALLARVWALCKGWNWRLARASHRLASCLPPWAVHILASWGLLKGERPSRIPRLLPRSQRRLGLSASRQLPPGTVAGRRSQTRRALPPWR

[2] = target: T2, Serine/threonine-protein kinase TAO2 (Homo sapiens) (UniProt Q9UL54); assay: Inhibition of TAOK2 in human U2OS cells assessed as inhibition of cellular autophagy measured as P62 accumulation at 50 uM after 24 hrs by western blot analysis; type: cell-based
T2 sequence (whole entry): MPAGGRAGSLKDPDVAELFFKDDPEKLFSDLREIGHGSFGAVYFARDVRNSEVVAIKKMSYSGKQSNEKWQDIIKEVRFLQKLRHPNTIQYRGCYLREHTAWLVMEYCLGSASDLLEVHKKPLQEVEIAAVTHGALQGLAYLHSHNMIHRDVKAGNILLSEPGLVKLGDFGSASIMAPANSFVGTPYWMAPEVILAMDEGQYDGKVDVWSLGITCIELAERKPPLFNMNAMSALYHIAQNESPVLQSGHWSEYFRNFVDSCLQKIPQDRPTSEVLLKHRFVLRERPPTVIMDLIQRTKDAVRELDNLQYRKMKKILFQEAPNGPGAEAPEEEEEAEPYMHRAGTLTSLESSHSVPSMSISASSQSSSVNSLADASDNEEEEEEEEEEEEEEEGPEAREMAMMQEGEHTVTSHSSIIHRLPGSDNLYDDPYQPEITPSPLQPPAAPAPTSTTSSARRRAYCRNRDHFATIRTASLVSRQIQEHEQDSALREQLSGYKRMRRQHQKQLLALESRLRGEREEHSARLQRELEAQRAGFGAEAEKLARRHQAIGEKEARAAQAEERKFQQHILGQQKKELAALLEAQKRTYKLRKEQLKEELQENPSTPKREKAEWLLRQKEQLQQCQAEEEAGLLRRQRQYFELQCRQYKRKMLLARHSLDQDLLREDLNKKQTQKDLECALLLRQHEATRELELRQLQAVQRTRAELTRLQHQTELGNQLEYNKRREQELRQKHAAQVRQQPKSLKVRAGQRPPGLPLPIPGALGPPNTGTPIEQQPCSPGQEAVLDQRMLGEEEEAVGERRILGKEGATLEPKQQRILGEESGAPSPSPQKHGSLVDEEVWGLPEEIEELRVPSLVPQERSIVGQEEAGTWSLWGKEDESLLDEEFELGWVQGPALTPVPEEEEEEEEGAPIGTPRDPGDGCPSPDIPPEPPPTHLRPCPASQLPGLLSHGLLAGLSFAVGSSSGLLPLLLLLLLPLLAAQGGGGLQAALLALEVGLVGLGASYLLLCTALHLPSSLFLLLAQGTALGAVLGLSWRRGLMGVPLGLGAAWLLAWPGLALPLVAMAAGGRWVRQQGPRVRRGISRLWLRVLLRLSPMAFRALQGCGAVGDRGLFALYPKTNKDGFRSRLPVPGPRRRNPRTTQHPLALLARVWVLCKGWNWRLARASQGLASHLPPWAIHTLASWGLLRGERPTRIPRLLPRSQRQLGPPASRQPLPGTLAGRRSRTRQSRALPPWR
How it was run: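 GFP–LC3-expressing U2OS cells were treated for 24 h with compound at 50 µM or with DMSO alone. p62 (SQSTM1) abundance was then assessed by Western blotting as a readout of autophagic degradation.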

[3] = target: T2, Serine/threonine-protein kinase TAO2 (Homo sapiens); assay: Inhibition of TAOK2 in human U2OS cells assessed as inhibition of cellular autophagy measured as GFP-LC3 accumulation at 50 uM after 24 hrs by flow cytometric analysis; type: cell-based
How it was run: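 U2OS cells stably expressing GFP–LC3 were exposed to compound at 50 µM in the medium for 24 h. GFP fluorescence was read by flow cytometry. The median value from 20,000 cells per condition was normalized to DMSO vehicle within each experiment. Data are mean + SD of >2 independent experiments, compared with vehicle by unpaired t test.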

[4] = target: T3, Serine/threonine-protein kinase TAO2 (Rattus norvegicus) (UniProt Q9JLS3); assay: Binding affinity to rat TAOK2 (1 to 320 residues) expressed in Baculovirus/insect cell expression system assessed as change in melting temperature at 1 uM by SYPRO orange dye-based DSF analysis
T3 sequence (whole entry): T1 sequence (Q9JLS3 whole entry)
How it was run: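 Differential scanning fluorimetry: each compound's melting-temperature shift (ΔTm, °C) was measured on the kinase protein. Compounds giving a TAOK2 ΔTm above 0.5 °C were also run against p38 and ASK1. Selectivity (ΔΔTm) was taken as the TAOK2 ΔTm minus the p38 or ASK1 ΔTm.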

SMILES	IC50 [1] [nM]	other results
CC(=O)Nc1nc(C)c(-c2csc(Nc3ccccc3C)n2)s1	1800	–
CC(=O)Nc1nc(C)c(-c2csc(Nc3cccc(C(=O)O)c3)n2)s1	1300	–
CCOc1ccccc1Nc1nc(-c2sc(NC(=O)CC)nc2C)cs1	600	–
CN1c2ccc(S(C)(=O)=O)cc2SC1NC(=O)/C=C/c1ccc(F)cc1 (stereo not drawn)	800	–
CCOc1ccccc1Nc1nc(-c2sc(NC(C)=O)nc2C)cs1	1600	–
Cc1nc(NC(=O)c2ccccc2)sc1-c1csc(Nc2ccc(S(N)(=O)=O)cc2)n1	800	–
CC(=O)Nc1nc(C)c(-c2csc(Nc3ccc(C)cc3)n2)s1	1100	–
CCC(=O)Nc1nc(C)c(-c2csc(Nc3cc(Cl)ccc3C)n2)s1	1600	–
O=C(Nc1cccc(-c2nc3ccccc3c(=O)o2)c1)c1ccccc1Br	4000	inhibition [2]: Active; inhibition [3]: Active; ΔTm [4]: -0.6 °C
CCN(CC)c1ccc(Nc2nc(-c3sc(NC(C)=O)nc3C)cs2)cc1	1700	–
CCC(=O)Nc1nc(C)c(-c2csc(Nc3ccc(NC(C)=O)cc3)n2)s1	1900	–
CC(=O)Nc1nc(C)c(-c2csc(Nc3ccc([N+](=O)[O-])cc3)n2)s1	10000	–
COc1ccc(OC)c(Nc2nc(-c3sc(N)nc3C)cs2)c1	1000	–
CN1c2ccc(S(C)(=O)=O)cc2SC1NC(=O)CCCc1ccccc1 (stereo not drawn)	1700	–
CC(=O)c1cccc(Nc2nc(-c3sc(N)nc3C)cs2)c1	1400	–
O=C(NCCSCc1ccccc1)c1ccc2c(=O)n(C3CCCCC3)c(=S)[nH]c2c1	1900	–
CN1c2ccc(S(C)(=O)=O)cc2SC1NC(=O)CC1CCC(Br)CC1 (stereo not drawn)	1400	–
CCC(=O)Nc1nc(C)c(-c2csc(Nc3ccc(N(C)C)cc3)n2)s1	1200	–
COc1ccc(O)c(/C=C2/SC(=S)NC2=O)c1	3000	inhibition [3]: Active; ΔTm [4]: -0.2 °C
Cc1nc(N)sc1-c1csc(Nc2ccc([N+](=O)[O-])cc2)n1	1000	–
CC(=O)Nc1nc(C)c(-c2csc(Nc3ccc(O)cc3)n2)s1	3800	–
CCC(=O)Nc1nc(C)c(-c2csc(Nc3ccc(N(CC)CC)cc3)n2)s1	2700	–
Cc1nc(N)sc1-c1csc(Nc2cccc(Cl)c2)n1	3100	–
CCC(=O)Nc1nc(C)c(-c2csc(Nc3cccc([N+](=O)[O-])c3)n2)s1	1000	–

SMILES	IC50 [1] [nM]	other results
COc1ccccc1Nc1nc(-c2sc(NC(C)=O)nc2C)cs1	2100	–
CCC(=O)Nc1nc(C)c(-c2csc(Nc3ccccc3OC)n2)s1	1400	–
Cc1cccc(Nc2nc(-c3sc(N)nc3C)cs2)c1	1700	–
CCC(=O)Nc1nc(C)c(-c2csc(Nc3ccc([N+](=O)[O-])cc3)n2)s1	1000	–
Cc1nc(N)sc1-c1csc(Nc2ccc(S(N)(=O)=O)cc2)n1	1400	–
COc1ccc(Cl)cc1Nc1nc(-c2sc(NC(C)=O)nc2C)cs1	1100	–
CC(=O)Nc1nc(C)c(-c2csc(Nc3ccc(Br)cc3)n2)s1	1000	–
Cc1nc(N)sc1-c1csc(Nc2cccc(O)c2)n1	1400	–
Cc1cccc(NC(=S)N/N=C/c2c[nH]c3ccccc23)c1	1000	ΔTm [4]: 0.5 °C
CC(=O)Nc1nc(C)c(-c2csc(Nc3cccc([N+](=O)[O-])c3)n2)s1	10100	–
CC(=O)Nc1nc(C)c(-c2csc(Nc3cccc(C)c3)n2)s1	900	–
COc1ccc(Cl)cc1Nc1nc(-c2sc(N)nc2C)cs1	1000 to 1500	–
CC(=O)Nc1nc(C)c(-c2csc(Nc3ccccc3)n2)s1	1100	–
O=C(NCC1COc2ccccc2O1)c1ccc2c(=O)n(Cc3ccco3)c(=S)[nH]c2c1 (stereo not drawn)	600	–
CN1c2ccc(S(C)(=O)=O)cc2SC1NC(=O)c1ccc(C(=O)c2ccccc2)cc1 (stereo not drawn)	1000	–
CO/C1=C\C(C)=C\[C@@H](C)[C@@H](O)[C@@H](C)C/C(C)=C/C=C/[C@H](OC)[C@@H]([C@@H](C)[C@@H](O)[C@H](C)[C@@]2(O)C[C@@H](O)[C@H](C)[C@@H](C(C)C)O2)OC1=O	–	inhibition [3]: Active
CCC(=O)Nc1nc(C)c(-c2csc(Nc3ccc(O)cc3)n2)s1	1600	–
Cc1nc(N)sc1-c1csc(Nc2cccc([N+](=O)[O-])c2)n1	1700	–
CN1c2ccc(S(C)(=O)=O)cc2SC1NC(=O)CCCOC1CCCCC1 (stereo not drawn)	1900	–
CCC(=O)Nc1nc(C)c(-c2csc(Nc3cccc(C(=O)O)c3)n2)s1	1700	–
CC(=O)Nc1nc(C)c(-c2csc(Nc3cccc(C(C)=O)c3)n2)s1	12000	–
CCC(=O)Nc1nc(C)c(-c2csc(Nc3ccc(S(N)(=O)=O)cc3)n2)s1	1000	–
CCC(=O)Nc1nc(C)c(-c2csc(Nc3cccc(O)c3)n2)s1	1000	–

— ChEMBL document CHEMBL4477233, “Discovery of novel TAOK2 inhibitor scaffolds from high-throughput screening” (Bioorg Med Chem Lett, 2016)
